Drawing on ChEMBL document CHEMBL4513216, “Probing the Open Global Health Chemical Diversity Library for Multistage-Active Starting Points for Next-Generation Antimalarials” (ACS Infect Dis, 2020), this text covers cytotoxicity for 95 compounds.

Structures are written as SMILES.

A short description of this data set: Toxicity liver stage against HepG2, at 10uM. It is filed as cell-based. The arrangement: test concentration 10 uM, cell line HepG2-A16-CD81EGFP. The settings on record: human, HepG2-A16-CD81EGFP cells; read-out: INHIBITION
An outline of the steps: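 Uninfected HepG2-A16-CD81EGFP cells, 3 × 10^3 per well, 1536-well, plated on prespotted compound at 10 μM final, parasite-free screening media added to match infected plates; puromycin 10 μM positive, DMSO 0.5% negative; run in parallel with 48 h PbLuc assay at 37 °C, 5% CO2; viability by CellTiter-Glo luminescence, normalized to controls.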

Turning to `Cc1nn(C)c(C)c1CC(=O)N1CCC(Nc2cccnn2)CC1`, the cytotoxicity at 10 µM is -8.8%. The result for `Cc1cc(C(=O)NCc2ccc(F)cc2)nc(C2CCCN2C)n1` (stereo not given) reads -28.7%.

For `O=S1(=O)COCCN1CCOc1ccccc1`, the cytotoxicity at 10 µM stood at 5.1%.

In the case of `CS(=O)(=O)N1CCC(c2ccncn2)CC1`, the cytotoxicity at 10 µM came to 6.77%.

Consider `CC(C)c1noc(C[S+]([O-])CC(=O)Nc2ccc(F)c(F)c2)n1` (stereo not given), for which the cytotoxicity at 10 µM is -8.82%. The result for `COc1ccccc1OCCc1nnc(NC(=O)C2CC23CCC3)s1` (stereo not given) reads 1.26%. The result for `CN(Cc1cccnc1)[C@@H]1CN(Cc2cnn(C)c2)[C@@H]2CCCO[C@H]12` reads -2.1%; that for `Cc1cc2nccc(C3CCN(C(=O)c4ccccc4F)CC3)n2n1`, 1.16%; that for `CNC(=O)C1(CCCc2ccccn2)CN(Cc2nccn2C)C1`, -1.23%.

Consider `CCc1nc(COc2ccc(OCc3cnn(C)c3)cc2)no1`, for which the cytotoxicity at 10 µM is -14.9%.

With `COc1ccc(CN2CC[C@@H](O)[C@@H]2Cc2ccccc2)cc1`, the cytotoxicity at 10 µM came out at 4.49%. The result for `Cc1nnc2n1CCN(Cc1csc(-c3ccsc3)n1)C2` reads -12.4%; that for `O=C(CC1CC1)NC[C@]12COC[C@H]1CN(c1ncccn1)C2`, -142%. To `c1cnc2c(c1)nc1n2[C@@H](CNCc2nccs2)COC1` belongs -2.66%; to `COC(=O)CCC(=O)N1CCc2nc(C(=O)N(C)C)sc2CC1`, 18.7%; to `CCN(c1ccccc1C(=O)O)S(=O)(=O)c1cccc2cccnc12`, 1.28%. To `CCOc1cc(NC(=O)N2CCC3(CCOCC3)C2)ccc1C` belongs 2.89%. In the case of `CC(C(=O)N(Cc1ccc(F)cc1)CC(F)(F)F)S(C)(=O)=O` (stereo not given), the cytotoxicity at 10 µM stood at 14.7%. The result for `c1ccc(CCN2CCCC(c3noc(C4CC4)n3)C2)cc1` (stereo not given) reads -3.62%; that for `CC(C)c1nnc2n1CCN(C(=O)CN(C)Cc1ccccc1)C2`, -5.17%; that for `CC(C)OCc1nn(C)c2c1CCN(CC1CC1)C2`, 4.91%.

With `O=S(=O)(C1CC1)N1C[C@@H]2CN(Cc3cccs3)CCO[C@@H]2C1`, the cytotoxicity at 10 µM was -134%. For the compound `Nc1ccnc(CNc2cc(F)ccc2OCC2CCCO2)n1` (stereo not given), the cytotoxicity at 10 µM was determined as 17.4%. The result for `Cc1noc(C)c1CN1C[C@@H]2CCCO[C@@H]2[C@H](NS(C)(=O)=O)C1` reads 12.2%; that for `CO[C@@H]1CC[C@H]2[C@H]1OCCN2Cc1ccc(F)cc1`, 1.82%. To `COCC1CN(C(=O)COc2ccc(C)cc2)Cc2cn(C)nc21` (stereo not given) belongs 2.49%; to `COc1cc2cc3c(nc2cc1OC)OCCN(Cc1ccco1)C3`, -0.116%. Regarding `CCOc1ccc(Cl)cc1C(C(=O)O)N1CCCC1` (stereo not given), the cytotoxicity at 10 µM was determined as 0.95%. To `N[C@H]1CN(C(=O)CCC(F)(F)F)C[C@@H]1c1ccccc1` belongs 6.95%; to `CCOc1ccc(N(C)Cc2nnc(C3CC3)o2)cc1`, 8.17%; to `CC(C)C(=O)N1CCN(S(C)(=O)=O)CC2(CC(=O)N(C)C2)C1` (stereo not given), 8.91%. The result for `CC(CCc1cccc(F)c1)NC(=O)NCc1ncnn1C` (stereo not given) reads 12.2%; that for `Cc1cnc(C(=O)N2C[C@@H]3CN(CC4CCCC4)CCO[C@@H]3C2)cn1`, -2.76%; that for `CSCc1cccc(S(=O)(=O)NCCCn2ccnc2)c1`, 4.51%.

For `CSC1=Nc2c(cnn2-c2cccc(Cl)c2)C2=NCCCN12`, the cytotoxicity at 10 µM turned out to be 4.81%. To `O=C(CCSc1ccccc1F)NCc1cccnc1` belongs -4.48%; to `O=S(=O)(c1ccc2c(c1)CCC2)N1CCCC(Cn2cncn2)C1` (stereo not given), 4.19%.

Regarding `Cn1nc(CNc2ncccn2)c2c1CN(c1cnccn1)CC2`, the cytotoxicity at 10 µM was -107%.

As for `CC(C)Cc1noc(CN2CCCC(Cn3cncn3)C2)n1` (stereo not given), the cytotoxicity at 10 µM is -2.6%. The result for `CCN(CC)c1ccc(NC(=O)NCC2CCOC2)cn1` (stereo not given) reads 2.14%. To `c1csc(CN2Cc3[nH]nc(COCC4CC4)c3C2)c1` belongs 6.22%; to `Cn1ccnc1CN1CCC2(CC1)CN(Cc1cccnc1)C(=O)CO2`, 4%. To `CCN(Cc1nc(COC)no1)Cc1cccnc1NC(=O)C(C)(C)C` belongs -47.9%. Regarding `NS(=O)(=O)CCNC(=O)c1cc2ccccc2nc1N1CCCC1`, the cytotoxicity at 10 µM was -10.7%.

As for `CCOC(C)c1noc(CN2CCN(Cc3cccnc3)CC2)n1` (stereo not given), the cytotoxicity at 10 µM is -4.55%. The result for `COc1ccc(C2CC(=O)Oc3cc(C)[nH]c(=O)c32)c(OC)c1` (stereo not given) reads -3.4%; that for `Cn1cnnc1Sc1ccc(NC(=O)C2CC2)cc1Cl`, 0.118%. To `COc1ccc(CNC(=O)c2nn(C)c3c2CS(=O)(=O)CC3)cc1` belongs 8.52%; to `N#CCCN(CC1CC1)Cn1cc(Cl)cn1`, 4.03%; to `COc1cc(CCNC(=O)NCCC2CCCO2)ccc1C` (stereo not given), 9.92%. Regarding `CNC(=O)c1nc2c(s1)CCN(C(=O)Cc1ccc(OC)cc1)CC2`, the cytotoxicity at 10 µM was 4.76%. The result for `Cc1cccc(CN2CCC3(CCC(CC(=O)N(C)C)CC3)CC2)n1` reads -113%; that for `COCC(=O)N1CC[C@@H]2O[C@@H](COCC3CCOCC3)CC[C@@H]21`, 0.718%. The result for `O=C1CN(c2ccc(CNC(=O)NCC3CCOC3)cc2)CCN1` (stereo not given) reads -1.96%.

`Cc1noc(C)c1CN1C[C@@H](NS(=O)(=O)N(C)C)[C@H](C(C)C)C1`: the cytotoxicity at 10 µM amounted to 3.61%. To `C[C@@H]1CN(c2nc3c(cc2C(N)=O)CCC3)C[C@]1(C)O` belongs -0.112%. The result for `COCCCC1(C(=O)O)CCCN(C(=O)c2ccc(Cl)cc2F)C1` (stereo not given) reads -0.37%; that for `CCn1ncnc1CN1CCc2[nH]cnc2C1CCc1ccccc1` (stereo not given), 0.0189%; that for `Cn1cc(C(C)(O)CNC(=O)c2cc(Br)cn2C)cn1` (stereo not given), -51.1%. The result for `Cc1ccc([C@H]2CN(CCO)C[C@@H]2NC(=O)CN2CCCCC2=O)o1` reads 2.1%; that for `CCC(C)NC(=O)N1CCCn2cnc(CO)c2C1` (stereo not given), -9.35%. As to `CNC(=O)C1Cn2ccnc2C2(CCN(Cc3cccs3)CC2)O1` (stereo not given), the cytotoxicity at 10 µM is -70.6%.

Take `CSc1ccc(C2CC(=O)Nc3c2c(=O)[nH]c2ncnn32)cc1` (stereo not given): the cytotoxicity at 10 µM was -8.22%.

Consider `O=C(c1ccncc1)N1CCOC2(COCCN(c3cccnc3)C2)C1` (stereo not given), for which the cytotoxicity at 10 µM was determined as 6.25%.

For `CC(C)n1nnc2c(sc3nc(N4CCOCC4)c4c(c32)CCC4)c1=O`, the cytotoxicity at 10 µM came to 3.26%.

In the case of `Cc1nnc2n1CCN(C(C(=O)N1CCCCC1)c1ccccc1)C2` (stereo not given), the cytotoxicity at 10 µM is -5.83%. To `Cc1cc(-c2nc(-c3cccc(CN4CCOCC4)c3)no2)no1` belongs -7.33%; to `CS(=O)(=O)N[C@@H]1CN(Cc2ccc3ncccc3c2)C[C@H]1O`, -4.34%; to `Cc1nocc1C(=O)N1CCCC2(CCN(c3ccsc3)C2=O)C1` (stereo not given), -129%. `CC(NC(=O)c1cccs1)C(=O)NCc1ccccc1CN1CCCC1` (stereo not given): the cytotoxicity at 10 µM is -14.2%. The result for `COc1ccc(CN2CC[C@H]3[C@H]2CC(=O)N3Cc2cccc(C)n2)cc1` reads 1.2%. To `O=C(CCc1cc2n(n1)CCCN(Cc1ccccc1F)C2)NC1CC1` belongs -12.8%; to `O=C1[C@H]2CN(C3CCOC3)C[C@H]2CN1c1ccccc1` (stereo not given in full), 7.16%.

On to `CC1CN(Cc2noc(C3CC3)n2)CCN1Cc1noc(C2CC2)n1` (stereo not given), for which the cytotoxicity at 10 µM was -5.5%. To `O=C(Cc1cccc(F)c1)NCCNS(=O)(=O)C1CCCC1` belongs 3.61%; to `CC(C)c1nc2oc(C(=O)N3CCOCC3)c(N)c2c2c1CCCC2`, -3.71%; to `COCCN(C)C[C@@H]1CN(C(=O)c2ccoc2)C[C@@H]1CO`, -18.4%. To `c1coc(-c2nc(CN3CCCC(Cn4cncn4)C3)cs2)c1` (stereo not given) belongs -12%.

Turning to `O=C(Cn1cc(C(=O)O)ccc1=O)Nc1cc(F)ccc1F`, the cytotoxicity at 10 µM was found to be 0.687%. To `O=C(Nc1cc(C(F)(F)F)ccc1Cl)c1ccc(N2CCOCC2)nn1` belongs -9.89%; to `O=C(Cn1ccnc1)N(CCO)CCSc1ccc(Cl)cc1`, 4.38%. To `CCN1CCCN(C(=O)c2cnc(OC(C)C)c(Cl)c2)CC1` belongs -14.4%; to `CC(=O)N[C@@H]1CN(C2CCN(c3cccc(C)c3C)CC2)C[C@H]1C(C)C`, -11.7%; to `COCc1cc(CNc2cnn(CC(F)F)c2)ccc1OC`, -7.58%. The result for `Cc1cc(C(=O)NCC2CCS(=O)(=O)C2)ccc1NC(=O)c1ccco1` (stereo not given) reads 19%; that for `CCn1cc(C(=O)NCc2csc(C3CC3)n2)c(C)n1`, 27.4%. As for `CC(=O)N1CC(c2ccnc(Nc3nccs3)n2)C1`, the cytotoxicity at 10 µM came out at 3.23%.

Regarding `CC(C)c1nn(C)c(Cl)c1CNC1CCOc2ccccc21` (stereo not given), the cytotoxicity at 10 µM is 53.2%. To `COCCOCC1(CNC(=O)c2ccc(OC)cc2)C[C@@H](O)[C@@H](O)C1` (stereo not given in full) belongs 0.0221%; to `CC(C)CC(NCc1cscn1)c1ccccn1` (stereo not given), 2.5%; to `Cn1cc(S(=O)(=O)Nc2ccc(Cl)cn2)cc1C(N)=O`, -1.7%. For `CN1CCN(CC[C@@H]2CC[C@H](O)[C@@H](C(=O)Nc3ccccc3)O2)CC1`, the cytotoxicity at 10 µM was -7.1%.

As to `Cc1nc(CN2CCCC(NCCCOc3ccc(F)cc3)C2)no1` (stereo not given), the cytotoxicity at 10 µM was -7.03%.

Regarding `CCc1ccc(S(=O)(=O)N2CCC3(CC(C(=O)NC)=NO3)C2)cc1` (stereo not given), the cytotoxicity at 10 µM is -2.16%. For the compound `CC(C)c1ccccc1OCCNC(=O)N1CCC(CC(N)=O)CC1`, the cytotoxicity at 10 µM worked out at 3.2%.
